These results are taken from ChEMBL document CHEMBL1132221, “Isoxazolo-[3,4-d]-pyridazin-7-(6H)-one as a potential substrate for new aldose reductase inhibitors” (J Med Chem, 1999).

One assay has as its target T1, Aldo-keto reductase family 1 member B1 (Bos taurus, UniProt P16116). Kind of assay: In vitro inhibitory activity against aldose reductase (ALR2) obtained from calf lenses. A digest of the protocol: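 ALR2 purified from calf lens: homogenate in pH 7 phosphate buffer with 5 mM DTT, then DE52 ion exchange, Orange Matrex affinity and Sephadex G75. Assay at 37 °C, 4.7 mM D,L-glyceraldehyde, 0.11 mM NADPH, 0.25 M sodium phosphate pH 6.8 with 0.38 M ammonium sulfate, 1% DMSO. NADPH oxidation read at 340 nm against a substrate-free blank.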
One may read the IC50 as the point on the concentration scale where inhibition reaches its midpoint. A higher IC50 goes with lower potency. In the case of `CC(=O)c1c(-c2ccccc2)nn(CC(=O)O)c(=O)c1N`, the IC50 was found to be 154 µM. On the same count and under the same terms, then `Cc1onc2c(=O)n(C/C=C/C(=O)O)nc(-c3ccccc3)c12`, with 107 µM; and `CC(=O)c1c(C)nn(CC(=O)O)c(=O)c1N`, with 210 µM.

Another assay deals with Aldo-keto reductase family 1 member B1 (Bos taurus) (UniProt P16116). Kind of assay: In vitro inhibitory activity against Aldose reductase 2 obtained from calf lenses at a concentration of 190 uM. The method in brief:
(§1)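 Calf lens ALR2 purified by DE52, Orange Matrex affinity and Sephadex G75 chromatography. Inhibitor in DMSO (1% final) added to a 37 °C reaction with 4.7 mM D,L-glyceraldehyde and 0.11 mM NADPH in 0.25 M sodium phosphate pH 6.8 containing 0.38 M ammonium sulfate. Activity followed as absorbance change at 340 nm, corrected with a blank lacking substrate.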
The term inhibition denotes the percentage by which the read-out fell short of the control. `Cc1nn(CCC(=O)O)c(=O)c2noc(C)c12` displayed an inhibition of 28%.

The next assay has the same target. The assay can be described thus: In vitro inhibitory activity against Aldose reductase 2 obtained from calf lenses at a concentration of 82 uM. A digest of the protocol: as §1
As for `Nc1cc(-c2ccccc2)nn(CC(=O)O)c1=O`, the inhibition was found to be 36%.

Another assay has the same target. Kind of assay: In vitro inhibitory activity against Aldose reductase 2 obtained from calf lenses at a concentration of 94 uM. The method in brief: as §1
For `CC(=O)c1c(-c2ccccc2)nn(CC(=O)O)c(=O)c1Nc1ccc(Cl)cc1`, the inhibition was determined as 27%.

The target in a further assay is T1, Aldo-keto reductase family 1 member B1. Kind of assay: In vitro inhibitory activity against Aldose reductase 2 obtained from calf lenses.
Compound `Cc1onc2c(=O)n(CC(=O)O)nc(-c3ccccc3[N+](=O)[O-])c12` showed an IC50 of 6.06 µM. Still for that read-out and setting: the result for `O=C(O)Cn1nc(-c2ccccc2)cc(NCCc2ccccc2)c1=O` reads 68.5 µM; that for `O=C(O)Cn1nc(-c2ccccc2)cc(NCc2ccccc2)c1=O`, 48.8 µM. Still for that read-out and setting: the result for `CC(=O)c1c(-c2ccccc2)nn(CCCC(=O)O)c(=O)c1N` reads 37 µM; that for `O=C(O)Cn1nc(-c2ccccc2)cc(NCCc2ccccn2)c1=O`, 157 µM. On the same count and under the same terms, then `Cc1onc2c(=O)n(CCCC(=O)O)nc(-c3ccccc3)c12`, with 20.2 µM; and `CC(=O)c1c(-c2ccccc2)nn(CC(=O)O)c(=O)c1NCCc1ccccc1`, with 93.9 µM.

`CCCC(C(=O)O)n1nc(-c2ccccc2)c2c(C)onc2c1=O` (configuration not stated) displayed an IC50 of 114 µM. The same measure, in the same setting: then `Cc1nn(CCCC(=O)O)c(=O)c2noc(C)c12`, with 65.1 µM. Same read-out and setting: the result for `Cc1onc2c(=O)n(CC(=O)O)nc(-c3ccccc3)c12` reads 12.7 µM; that for `CCC(C(=O)O)n1nc(-c2ccccc2)c2c(C)onc2c1=O` (configuration not stated), 75 µM; that for `Cc1onc2c(=O)n(CC(=O)O)nc(-c3ccc([N+](=O)[O-])cc3)c12`, 4.76 µM. Consider `Cc1onc2c(=O)n(CC(=O)O)nc(-c3ccc(Cl)cc3)c12`, for which 3.72 µM corresponded to half-maximal inhibition (IC50). Same read-out and setting: then `Cc1onc2c(=O)n(CCC(=O)O)nc(-c3ccc(Cl)cc3)c12`, with 34.8 µM; and `Cc1nn(CC(=O)O)c(=O)c2noc(C)c12`, with 42 µM. Still for that read-out and setting: then `CC(=O)c1c(-c2ccccc2)nn(CC(=O)O)c(=O)c1Nc1ccc(Br)cc1`, with 133 µM; and `Cc1onc2c(=O)n(CCCC(=O)O)nc(-c3ccc(Cl)cc3)c12`, with 10.4 µM; and `C[c-]1[o+]nc2c(=O)n(CC(=O)O)nc(-c3cccc([N+](=O)[O-])c3)c21`, with 4.46 µM.

`CC(=O)c1c(-c2ccccc2)nn(CC(=O)O)c(=O)c1NCc1ccc(Cl)cc1`: inhibition was half-maximal at 36.5 µM (IC50). On the same count and under the same terms, the result for `Cc1onc2c(=O)n(CCCCC(=O)O)nc(-c3ccccc3)c12` reads 28.4 µM; that for `Cc1onc2c(=O)n(CCC(=O)O)nc(-c3ccccc3)c12`, 65.2 µM; that for `Cc1c(-c2nc3cc(C(F)(F)F)ccc3s2)nc2c(O)n(CC(=O)O)nc(-c3ccccc3)c1-2`, 97.9 µM.

For `CC(=O)c1c(-c2ccccc2)nn(CC(=O)O)c(=O)c1NCc1ccccc1`, it took 27.6 µM to reach half-maximal inhibition (IC50).

In turn, `Cc1onc2c(=O)n(C(C)C(=O)O)nc(-c3ccccc3)c12` (configuration not stated) came in with an IC50 of 76.8 µM.

Another assay deals with Aldo-keto reductase family 1 member B1 (Bos taurus) (UniProt P16116). The assay can be described thus: In vitro inhibitory activity against Aldose reductase 2 obtained from calf lenses at a concentration of 16 uM. A digest of the protocol: as §1
On to `CC(=O)c1c(-c2ccccc2)nn(CC(=O)O)c(=O)c1Nc1ccccc1`, for which the inhibition is 12%.

A further assay has the same target. The assay can be described thus: In vitro inhibitory activity against Aldose reductase 2 obtained from calf lenses at a concentration of 142 uM. The method in brief: as §1
`CC(=O)c1c(-c2ccccc2)nn(CCC(=O)O)c(=O)c1N` showed an inhibition of 27%.
